Active and inactive are the calls of the source. No cut-off for these calls is given here.
Legend:
[1] = species on record: Ovis aries; assay: Displacement of [3H]-YM09151-2 from dopamine D2 receptor in lamb brain striatum membranes at 25 uM; format: cell membranes; conditions: Membrane
Procedure, shortened: (§1)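 Lamb striatal membranes (0.5 mg prot/mL) in 50 mM Tris-HCl pH 7.4 with 10 mM MgCl2 were incubated 2 h at 22 C. Radioligand was 0.9 nM [3H]-SCH23390 (D1) or 0.7 nM [3H]-YM09151-2 (D2). Screens used 25 μM compound; competition used increasing concentrations. Nonspecific binding was taken with 10 μM SCH23390 (D1) or raclopride (D2). Bound ligand was filtered and counted. KD values came from a two-state dimer receptor model fit.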

[2] = species on record: Ovis aries; assay: Displacement of [3H]-SCH23390 from dopamine D1 receptor in lamb brain striatum membranes at 25 uM; format: cell membranes; conditions: Membrane; procedure, shortened: as §1
[3] = molecular target: T1, Adenosine receptor A1 (Homo sapiens) (UniProt P30542); assay: Displacement of [3H]-R-PIA from adenosine A1 receptor at 25 uM
T1 sequence (whole entry): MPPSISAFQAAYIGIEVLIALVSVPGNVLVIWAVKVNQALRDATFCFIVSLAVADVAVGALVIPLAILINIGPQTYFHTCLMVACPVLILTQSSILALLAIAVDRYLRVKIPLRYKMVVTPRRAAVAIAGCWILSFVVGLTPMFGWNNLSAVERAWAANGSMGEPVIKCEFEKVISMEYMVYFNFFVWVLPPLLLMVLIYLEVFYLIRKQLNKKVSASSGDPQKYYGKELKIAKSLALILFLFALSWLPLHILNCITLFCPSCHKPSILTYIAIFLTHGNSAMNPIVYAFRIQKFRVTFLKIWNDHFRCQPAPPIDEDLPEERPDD
Procedure, shortened: (§2)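 Membranes were incubated with 25 μM compound for 2 h at 22 C in 50 mM Tris-HCl pH 7.4 with 10 mM MgCl2 and 0.2 U/mL ADA. Radioligand was 1.0 nM [3H]-R-PIA (A1) or 1.6 nM [3H]ZM241385 (A2A). Nonspecific binding was taken with 10 μM DPCPX (A1) or ZM241385 (A2A). Separation was by GF/C filtration, then scintillation counting.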

[4] = molecular target: Adenosine receptor A2a (Homo sapiens) (UniProt P29274); assay: Displacement of [3H]-ZM241385 from adenosine A2A receptor at 25 uM; procedure, shortened: as §2
[5] = Displacement of [3H]-SCH23390 from dopamine D1 receptor high binding affinity site in lamb brain striatum membranes at 25 uM; format: cell membranes, Ovis aries, Membrane; procedure, shortened: as §1
[6] = Displacement of [3H]-YM09151-2 from dopamine D2 receptor low binding affinity site in lamb brain striatum membranes at 25 uM; format: cell membranes, Ovis aries, Membrane; procedure, shortened: as §1
[7] = Displacement of [3H]-SCH23390 from dopamine D1 receptor low binding affinity site in lamb brain striatum membranes at 25 uM; format: cell membranes, Ovis aries, Membrane; procedure, shortened: as §1
[8] = Displacement of [3H]-YM09151-2 from dopamine D2 receptor high binding affinity site in lamb brain striatum membranes at 25 uM; format: cell membranes, Ovis aries, Membrane; procedure, shortened: as §1

Adenosine receptor A2a (Homo sapiens), sequence (P29274 whole entry): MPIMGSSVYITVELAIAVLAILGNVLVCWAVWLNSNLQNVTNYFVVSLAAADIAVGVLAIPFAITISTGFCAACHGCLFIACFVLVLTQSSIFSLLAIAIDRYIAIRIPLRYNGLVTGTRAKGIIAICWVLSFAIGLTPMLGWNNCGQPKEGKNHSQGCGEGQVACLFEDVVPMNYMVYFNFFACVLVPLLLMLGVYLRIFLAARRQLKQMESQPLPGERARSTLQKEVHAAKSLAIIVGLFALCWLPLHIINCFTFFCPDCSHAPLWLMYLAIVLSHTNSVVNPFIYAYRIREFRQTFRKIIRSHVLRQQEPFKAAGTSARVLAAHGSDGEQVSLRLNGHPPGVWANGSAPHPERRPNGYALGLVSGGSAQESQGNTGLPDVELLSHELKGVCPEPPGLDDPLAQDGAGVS

Activity [1]	Activity [2]	SMILES	further results
Active	Active	CC(=O)N[C@@H](CCC(=O)NCCNC(=O)[C@@H]1CCCN1C(=O)[C@H](Cc1ccc([N+](=O)[O-])cc1)NC(=O)[C@@H](NC(=O)[C@@H]1C=C2c3cccc4[nH]cc(c34)C[C@H]2N(C)C1)C(C)C)C(N)=O	
Active	Active	CC(=O)N[C@@H](CCC(=O)NCCCCCCNC(=O)[C@@H]1CCCN1C(=O)[C@H](Cc1ccc([N+](=O)[O-])cc1)NC(=O)[C@@H](NC(=O)[C@@H]1C=C2c3cccc4[nH]cc(c34)C[C@H]2N(C)C1)C(C)C)C(N)=O	
Active		CC(=O)N[C@@H](CCCCNC(=O)CCCC(=O)NCCNC(=O)C1CCCN(C(=O)[C@H](Cc2ccc(F)cc2)NC(=O)[C@H](Cc2ccc([N+](=O)[O-])cc2)NC(=O)[C@@H]2C=C3c4cccc5[nH]cc(c45)C[C@H]3N(C)C2)C1)C(N)=O (stereo not given in full)	
	Active	CC(=O)N[C@@H](CCCCNC(=O)[C@@H](CCCCNC(=O)[C@@H]1CCCN1C(=O)[C@H](Cc1ccc([N+](=O)[O-])cc1)NC(=O)[C@@H](NC(=O)[C@@H]1C=C2c3cccc4[nH]cc(c34)C[C@H]2N(C)C1)C(C)C)NC(C)=O)C(N)=O	Activity [3]: Active; Activity [4]: Active
Active		CC(=O)N[C@@H](CCC(=O)Nc1ccc(Sc2ccc(NC(=O)C3CCCN(C(=O)[C@H](Cc4ccc(F)cc4)NC(=O)[C@H](Cc4ccc([N+](=O)[O-])cc4)NC(=O)[C@@H]4C=C5c6cccc7[nH]cc(c67)C[C@H]5N(C)C4)C3)cc2)cc1)C(N)=O (stereo not given in full)	
Active		CC(=O)N[C@@H](CCCCNC(=O)C1CCCN(C(=O)[C@H](Cc2ccc(F)cc2)NC(=O)[C@H](Cc2ccc([N+](=O)[O-])cc2)NC(=O)[C@@H]2C=C3c4cccc5[nH]cc(c45)C[C@H]3N(C)C2)C1)C(N)=O (stereo not given in full)	
Active	inactive	CC(=O)N[C@@H](CCCCNC(=O)[C@H](N)CCCCNC(=O)[C@@H]1CCCN1C(=O)[C@H](Cc1ccc([N+](=O)[O-])cc1)NC(=O)[C@@H](NC(=O)[C@@H]1C=C2c3cccc4[nH]cc(c34)C[C@H]2N(C)C1)C(C)C)C(N)=O	
Active		CC(=O)N[C@@H](CCCCNC(=O)[C@@H](CCCCN)NC(=O)[C@@H]1CCCN1C(=O)[C@H](Cc1ccc([N+](=O)[O-])cc1)NC(=O)[C@@H](NC(=O)[C@@H]1C=C2c3cccc4[nH]cc(c34)C[C@H]2N(C)C1)C(C)C)C(N)=O	
		CC(=O)N[C@@H](CCCCNC(=O)[C@@H]1CCCN1C(=O)[C@H](Cc1ccc([N+](=O)[O-])cc1)NC(=O)[C@@H](NC(=O)[C@@H]1C=C2c3cccc4[nH]cc(c34)C[C@H]2N(C)C1)C(C)C)C(=O)NCCCC[C@H](NC(=O)CCCC[C@H]1SC[C@H]2NC(=O)N[C@H]21)C(N)=O	Kd [5]: 2100 nM; Kd [6]: 23000 nM; Kd [7]: > 50000 nM; Kd [8]: 2000 nM
Active		CC(=O)N[C@@H](CCCCNC(=O)c1ccc(-c2ccc(C(=O)NCCNC(=O)C3CCCN(C(=O)[C@H](Cc4ccc(F)cc4)NC(=O)[C@H](Cc4ccc([N+](=O)[O-])cc4)NC(=O)[C@@H]4C=C5c6cccc7[nH]cc(c67)C[C@H]5N(C)C4)C3)cc2)cc1)C(N)=O (stereo not given in full)	
Active		CC(=O)N[C@@H](CCCCNC(=O)CCC(=O)NCCNC(=O)[C@@H]1CCCN1C(=O)[C@H](Cc1ccc([N+](=O)[O-])cc1)NC(=O)[C@@H](NC(=O)[C@@H]1C=C2c3cccc4[nH]cc(c34)C[C@H]2N(C)C1)C(C)C)C(N)=O	
Active		CC(=O)N[C@@H](CCCCNC(=O)[C@@H](CCCCNC(=O)C1CCCN(C(=O)[C@H](Cc2ccc(F)cc2)NC(=O)[C@H](Cc2ccc([N+](=O)[O-])cc2)NC(=O)[C@@H]2C=C3c4cccc5[nH]cc(c45)C[C@H]3N(C)C2)C1)NC(C)=O)C(N)=O (stereo not given in full)	Activity [3]: Active; Activity [4]: Active
		CC(C)[C@H](NC(=O)[C@@H]1C=C2c3cccc4[nH]cc(c34)C[C@H]2N(C)C1)C(=O)N[C@@H](Cc1ccc([N+](=O)[O-])cc1)C(=O)N1CCC[C@H]1C(=O)NCCCCCC(=O)NCCCC[C@H](NC(=O)CCCC[C@H]1SC[C@H]2NC(=O)N[C@H]21)C(N)=O	Kd [5]: 107 nM; Kd [6]: 7000 nM; Kd [7]: 3200 nM; Kd [8]: 260 nM
	Active	CC(=O)N[C@@H](CCCCNC(=O)CCCCCNC(=O)[C@@H]1CCCN1C(=O)[C@H](Cc1ccc([N+](=O)[O-])cc1)NC(=O)[C@@H](NC(=O)[C@@H]1C=C2c3cccc4[nH]cc(c34)C[C@H]2N(C)C1)C(C)C)C(N)=O	Activity [3]: Active
Active		CC(=O)N[C@@H](CCCCNC(=O)c1ccc(C(=O)c2ccc(C(=O)NCCNC(=O)C3CCCN(C(=O)[C@H](Cc4ccc(F)cc4)NC(=O)[C@H](Cc4ccc([N+](=O)[O-])cc4)NC(=O)[C@@H]4C=C5c6cccc7[nH]cc(c67)C[C@H]5N(C)C4)C3)cc2)cc1)C(N)=O (stereo not given in full)	
		CC(=O)N[C@@H](CCCCNC(=O)CCCCCNC(=O)C1CCCN(C(=O)[C@H](Cc2ccc(F)cc2)NC(=O)[C@H](Cc2ccc([N+](=O)[O-])cc2)NC(=O)[C@@H]2C=C3c4cccc5[nH]cc(c45)C[C@H]3N(C)C2)C1)C(N)=O (stereo not given in full)	Activity [3]: Active; Activity [4]: Active
Active		CC(=O)N[C@@H](CCC(=O)Nc1ccc(-c2ccc(NC(=O)C3CCCN(C(=O)[C@H](Cc4ccc(F)cc4)NC(=O)[C@H](Cc4ccc([N+](=O)[O-])cc4)NC(=O)[C@@H]4C=C5c6cccc7[nH]cc(c67)C[C@H]5N(C)C4)C3)cc2)cc1)C(N)=O (stereo not given in full)	
Active		CC(=O)N[C@@H](CCC(=O)Nc1ccc(-c2ccc(NC(=O)[C@@H]3CCCN3C(=O)[C@H](Cc3ccc([N+](=O)[O-])cc3)NC(=O)[C@@H](NC(=O)[C@@H]3C=C4c5cccc6[nH]cc(c56)C[C@H]4N(C)C3)C(C)C)cc2)cc1)C(N)=O	

SMILES	Activity [1]	Activity [2]	further results
CC(=O)N[C@@H](CCCCNC(=O)[C@@H]1CCCN1C(=O)[C@H](Cc1ccc([N+](=O)[O-])cc1)NC(=O)[C@@H](NC(=O)[C@@H]1C=C2c3cccc4[nH]cc(c34)C[C@H]2N(C)C1)C(C)C)C(N)=O	Active	Active	

— ChEMBL document CHEMBL1671805, “Biotin ergopeptide probes for dopamine receptors” (J Med Chem, 2011)
